Experimental data reported in ChEMBL document CHEMBL1125865, “Synthesis, antibacterial activities, and pharmacological properties of enantiomers of temafloxacin hydrochloride” (J Med Chem, 1991).
≈ marks a conversion by molar mass, not a printed value.

Tests used:
Rattus norvegicus [1] = test: Effect on the spontaneous locomotor activity of rats at 0-15 min upon ip administration of the compounds at a dose of 15 mg/kg; type: functional; settings: route intraperitoneal
In short: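 Rats were dosed ip; methylcellulose served as vehicle, and treatments were assigned randomly. Thirty minutes after dosing, each rat was placed in its own circular activity chamber. Activity was counted as photocell beam interruptions and recorded at 15 and 60 min after the test started. Values are mean counts ± SEM.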

Rattus norvegicus [2] = test: Effect on the spontaneous locomotor activity of rats at 0-15 min upon ip administration of the compounds at a dose of 1 mg/kg; type: functional; settings: route intraperitoneal
In short: (§1)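 Rats were given test agent or methylcellulose vehicle (ip or po, per line), with treatments in random order. 30 min after dosing, each rat went into an individual circular activity chamber. Locomotion was counted as photocell-beam interruptions, recorded at 15 and 60 min from test start and reported as mean counts ± SEM.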

Rattus norvegicus [3] = test: Effect on the spontaneous locomotor activity of rats at 0-15 min upon po administration of the compounds at a dose of 30 mg/kg; type: functional; in short: as §1
Micrococcus luteus [4] = test: The in vitro antibacterial activity as minimum inhibitory concentration against Micrococcus luteus ATCC 9341; type: functional
In short: (§2)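 Agar dilution in BHI agar. Organisms were grown overnight in BHI broth at 36 °C. Two-fold dilutions gave test concentrations from 200 to 0.005 μg/mL. Plates were inoculated with ~10^4 organisms and incubated 18 h at 36 °C. MIC was the lowest concentration with no visible growth.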

Pseudomonas aeruginosa [5] = test: The in vitro antibacterial activity as minimum inhibitory concentration against Pseudomonas aeruginosa BMH10; type: functional; in short: as §2
Staphylococcus aureus [6] = test: Median dose against Staphylococcus aureus NCTC 10649 in mouse after peroral administration at a dose of 100xLD50 in TEST 2.; type: functional; settings: po
In short: (§3)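 CF-1 female mice (~20 g) were infected ip with 0.5 mL of an 18-h BHI broth culture diluted in 5% (w/v) hog gastric mucin to the stated multiple of LD50. The HCl salt was dissolved in distilled water and given sc or po, with the total dose split equally at 1 and 5 h post-infection. Groups of 10 mice received at least three dose levels; ten infected mice were left untreated. Deaths were recorded daily for 6 days. ED50 came from day-6 cumulative mortality using the trimmed logit method.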

Staphylococcus aureus [7] = test: The in vitro antibacterial activity as minimum inhibitory concentration against Staphylococcus aureus 45 RAR2; type: functional; in short: as §2
Staphylococcus aureus [8] = test: The in vitro antibacterial activity as minimum inhibitory concentration against Staphylococcus aureus A5177; type: functional
In short: (§4)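 Agar dilution: organisms grown overnight in BHI broth at 36 °C. Two-fold dilutions of a 2000 μg/mL stock were made in BHI agar, giving 200 to 0.005 μg/mL final. Plates were inoculated with about 10^4 organisms and incubated 18 h at 36 °C. MIC is the lowest concentration with no visible growth.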

Escherichia coli [9] = test: Median dose against Escherichia coli Juhl in mouse after subcutaneous administration at a dose of 100xLD50 in TEST 1.; type: functional; settings: sc; in short: as §3
Pseudomonas aeruginosa [10] = test: Median dose against Pseudomonas aeruginosa A5007 in mouse after peroral administration at a dose of 100xLD50 in TEST 1.; type: functional; settings: po; in short: as §3
Escherichia coli [11] = test: The in vitro antibacterial activity as minimum inhibitory concentration against Escherichia coli H-560; type: functional; in short: as §2
Escherichia coli [12] = test: The in vitro antibacterial activity as minimum inhibitory concentration against Escherichia coli Juhl; type: functional; in short: as §2
Pseudomonas aeruginosa [13] = test: The in vitro antibacterial activity as minimum inhibitory concentration against Pseudomonas aeruginosa K799/WT; type: functional; in short: as §2
Staphylococcus aureus [14] = test: Median dose against Staphylococcus aureus NCTC 10649 in mouse after subcutaneous administration at a dose of 100xLD50 in TEST 1.; type: functional; settings: sc; in short: as §3
Enterococcus faecium = test: The in vitro antibacterial activity as minimum inhibitory concentration against Enterococcus faecium ATCC 8043; type: functional; in short: as §2
Micrococcus luteus [15] = test: The in vitro antibacterial activity as minimum inhibitory concentration against Micrococcus luteus ATCC 4698; type: functional; in short: as §2
Escherichia coli [16] = test: Median dose against Escherichia coli Juhl cumulative mortalities in mouse after peroral administration at a dose of 100xLD50 in TEST 1.; type: functional; settings: po
In short: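 Female CF-1 mice (~20 g) were challenged ip with 0.5 mL of 18-h BHI culture diluted in 5% hog gastric mucin to 100× LD50 (LD50 by Reed–Muench). Oral doses in distilled water were split equally at 1 and 5 h post-infection, with ≥3 dose levels and 10 mice each, plus untreated controls. ED50 was derived from day-6 cumulative mortality by trimmed logit.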

Klebsiella pneumoniae = test: The in vitro antibacterial activity as minimum inhibitory concentration against Klebsiella pneumoniae ATCC 8045; type: functional; in short: as §2
Escherichia coli [17] = test: The in vitro antibacterial activity as minimum inhibitory concentration against Escherichia coli DC-2; type: functional; in short: as §2
Streptococcus pyogenes [18] = test: The in vitro antibacterial activity as minimum inhibitory concentration against Streptococcus pyogenes 930 Const; type: functional; in short: as §4
Klebsiella aerogenes = test: The in vitro antibacterial activity as minimum inhibitory concentration against Enterobacter aerogenes ATCC 13048; type: functional; in short: as §2
[19] = Compound was tested for its water solubility in water.; type: ADME; settings: read-out: S
In short: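 Solubility measured by adding excess drug to a fixed volume of distilled water at ambient temperature.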

Streptococcus agalactiae = test: The in vitro antibacterial activity as minimum inhibitory concentration against Streptococcus agalactiae CMX 508; type: functional; in short: as §4
Streptococcus pyogenes [20] = test: The in vitro antibacterial activity as minimum inhibitory concentration against Streptococcus pyogenes 2548 INDUC; type: functional; in short: as §4
Streptococcus pneumoniae [21] = test: Median dose against Streptococcus pneumoniae 6303 in mouse after peroral administration at a dose of 100xLD50 in TEST 1.; type: functional; settings: po; in short: as §3
Pseudomonas aeruginosa [22] = test: Median dose against Pseudomonas aeruginosa A5007 in mouse after peroral administration at a dose of 100xLD50 in TEST 2.; type: functional; settings: po; in short: as §3
Acinetobacter = test: The in vitro antibacterial activity as minimum inhibitory concentration against Acinetobacter sp. CMX 669; type: functional; in short: as §2
Staphylococcus aureus [23] = test: The in vitro antibacterial activity as minimum inhibitory concentration against Staphylococcus aureus ATCC 6538P; type: functional; in short: as §4
Pseudomonas aeruginosa [24] = test: Median dose against Pseudomonas aeruginosa A5007 in mouse after subcutaneous administration at a dose of 100xLD50 in TEST 1.; type: functional; settings: sc; in short: as §3
Pseudomonas aeruginosa [25] = test: The in vitro antibacterial activity as minimum inhibitory concentration against Pseudomonas aeruginosa A5007; type: functional; in short: as §2
Streptococcus equinus = test: The in vitro antibacterial activity as minimum inhibitory concentration against Streptococcus bovis A5169; type: functional; in short: as §4
Pseudomonas aeruginosa [26] = test: Median dose against Pseudomonas aeruginosa A5007 in mouse after subcutaneous administration at a dose of 100xLD50 in TEST 2.; type: functional; settings: sc; in short: as §3
Streptococcus pneumoniae [27] = test: Median dose against Streptococcus pneumoniae 6303 in mouse after subcutaneous administration at a dose of 100xLD50 in TEST 1.; type: functional; settings: sc; in short: as §3
Staphylococcus aureus [28] = test: The in vitro antibacterial activity as minimum inhibitory concentration against Staphylococcus aureus CMX 553; type: functional; in short: as §4
Burkholderia cepacia = test: The in vitro antibacterial activity as minimum inhibitory concentration against Pseudomonas cepacia 2961; type: functional; in short: as §2
Providencia stuartii = test: The in vitro antibacterial activity as minimum inhibitory concentration against Providencia stuartii CMX 640; type: functional; in short: as §2
[29] = test system: Staphylococcus epidermidis; test: The in vitro antibacterial activity as minimum inhibitory concentration against Staphylococcus epidermidis 3519; type: functional; in short: as §4
Streptococcus pyogenes [30] = test: The in vitro antibacterial activity as minimum inhibitory concentration against Streptococcus pyogenes EES61; type: functional; in short: as §4
Staphylococcus aureus [31] = test: Median dose against Staphylococcus aureus NCTC 10649 in mouse after subcutaneous administration at a dose of 100xLD50 in TEST 2.; type: functional; settings: sc; in short: as §3
Escherichia coli [32] = test: The in vitro antibacterial activity as minimum inhibitory concentration against Escherichia coli SS; type: functional; in short: as §2
Escherichia coli [33] = test: Median dose against Escherichia coli Juhl in mouse after subcutaneous administration at a dose of 100xLD50 in TEST 2.; type: functional; settings: sc; in short: as §3
[34] = Compound was tested for its water solubility at pH 7.5; type: physicochemical; settings: aqueous, pH 7.5, pH 7.5
In short: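 Solubility measured by adding excess drug to a fixed volume of 0.05 M pH 7.5 potassium phosphate buffer at ambient temperature.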

Escherichia coli [35] = test: Median dose against Escherichia coli Juhl in mouse after peroral administration at a dose of 100xLD50 in TEST 2.; type: functional; settings: po; in short: as §3
Pseudomonas aeruginosa [36] = test: The in vitro antibacterial activity as minimum inhibitory concentration against Pseudomonas aeruginosa K799/61; type: functional; in short: as §2
Staphylococcus aureus [37] = test: The in vitro antibacterial activity as minimum inhibitory concentration against Staphylococcus aureus 45; type: functional; in short: as §2
Staphylococcus aureus [38] = test: Median dose against Staphylococcus aureus NCTC 10649 in mouse after peroral administration at a dose of 100xLD50 in TEST 1.; type: functional; settings: po; in short: as §3
[39] = Partition coefficient in octanol/water at pH 7.5 buffer.; type: physicochemical
Escherichia coli [40] = test: The in vitro antibacterial activity as minimum inhibitory concentration against Escherichia coli KNK437; type: functional; in short: as §2

SMILES: CN(C)CCCN1c2ccccc2Sc2ccc(Cl)cc21 [CHLORPROMAZINE]
- Mean activity counts (Rattus norvegicus [1]): 31

SMILES: CN[C@@H](C)Cc1ccccc1 [METHAMPHETAMINE]
- Mean activity counts (Rattus norvegicus [2]): 1462

SMILES: CCn1cc(C(=O)O)c(=O)c2cc3c(cc21)OCO3 [OXOLINIC ACID]
- Mean activity counts (Rattus norvegicus [3]): 972

SMILES: CC1CN(c2cc3c(cc2F)c(=O)c(C(=O)O)cn3-c2ccc(F)cc2F)CCN1 (stereo not drawn) [TEMAFLOXACIN]
- MIC (Micrococcus luteus [4]): 3.1 µg/mL (≈ 7.43 µM)
- MIC (Pseudomonas aeruginosa [5]): 0.39 µg/mL (≈ 0.934 µM)
- ED50 (Staphylococcus aureus [6]): 3.2 mg/kg
- MIC (Staphylococcus aureus [7]): 0.39 µg/mL (≈ 0.934 µM)
- MIC (Staphylococcus aureus [8]): 0.2 µg/mL (≈ 0.479 µM)
- ED50 (Escherichia coli [9]): 0.5 mg/kg
- ED50 (Pseudomonas aeruginosa [10]): 26.6 mg/kg
- MIC (Escherichia coli [11]): 0.05 µg/mL (≈ 0.12 µM)
- MIC (Escherichia coli [12]): 0.05 µg/mL (≈ 0.12 µM)
- MIC (Pseudomonas aeruginosa [13]): 0.39 µg/mL (≈ 0.934 µM)
- ED50 (Staphylococcus aureus [14]): 1.5 mg/kg
- MIC (Enterococcus faecium): 0.78 µg/mL (≈ 1.87 µM)
- MIC (Micrococcus luteus [15]): 1.56 µg/mL (≈ 3.74 µM)
- ED50 (Escherichia coli [16]): 3.7 mg/kg
- MIC (Klebsiella pneumoniae): 0.05 µg/mL (≈ 0.12 µM)
- MIC (Escherichia coli [17]): 0.39 µg/mL (≈ 0.934 µM)
- MIC (Streptococcus pyogenes [18]): 0.78 µg/mL (≈ 1.87 µM)
- MIC (Klebsiella aerogenes): 0.1 µg/mL (≈ 0.24 µM)
- solubility [19]: 6500 µg/mL (≈ 15600 µM)
- MIC (Streptococcus agalactiae): 0.78 µg/mL (≈ 1.87 µM)
- MIC (Streptococcus pyogenes [20]): 0.39 µg/mL (≈ 0.934 µM)
- ED50 (Streptococcus pneumoniae [21]): 10.2 mg/kg
- ED50 (Pseudomonas aeruginosa [22]): 26.6 mg/kg
- MIC (Acinetobacter): 0.1 µg/mL (≈ 0.24 µM)
- MIC (Staphylococcus aureus [23]): 0.1 µg/mL (≈ 0.24 µM)
- ED50 (Pseudomonas aeruginosa [24]): 10.3 mg/kg
- MIC (Pseudomonas aeruginosa [25]): 0.39 µg/mL (≈ 0.934 µM)
- MIC (Streptococcus equinus): 1.56 µg/mL (≈ 3.74 µM)
- ED50 (Pseudomonas aeruginosa [26]): 12.5 mg/kg
- ED50 (Streptococcus pneumoniae [27]): 6.2 mg/kg
- MIC (Staphylococcus aureus [28]): 0.2 µg/mL (≈ 0.479 µM)
- MIC (Burkholderia cepacia): 12.5 µg/mL (≈ 29.9 µM)
- MIC (Providencia stuartii): 3.1 µg/mL (≈ 7.43 µM)
- MIC [29]: 0.2 µg/mL (≈ 0.479 µM)
- MIC (Streptococcus pyogenes [30]): 0.39 µg/mL (≈ 0.934 µM)
- ED50 (Staphylococcus aureus [31]): 1.3 mg/kg
- MIC (Escherichia coli [32]): 5 ng/mL (≈ 0.012 µM)
- ED50 (Escherichia coli [33]): 0.6 mg/kg
- solubility [34]: 670 µg/mL (≈ 1610 µM)
- ED50 (Escherichia coli [35]): 5 mg/kg
- MIC (Pseudomonas aeruginosa [36]): 0.05 µg/mL (≈ 0.12 µM)
- MIC (Staphylococcus aureus [37]): 0.2 µg/mL (≈ 0.479 µM)
- ED50 (Staphylococcus aureus [38]): 6 mg/kg
- logD [39]: -0.29
- MIC (Escherichia coli [40]): 0.39 µg/mL (≈ 0.934 µM)
